Reference: ChEMBL document CHEMBL1154048, “Design, synthesis and pharmacological evaluation of new 1-[3-(4-arylpiperazin-1-yl)-2-hydroxy-propyl]-3,3-diphenylpyrrolidin-2-one derivatives with antiarrhythmic, antihypertensive, and alpha-adrenolytic activity” (Eur J Med Chem, 2009)

Biological target: T1, Adrenergic receptor alpha-1 (Rattus norvegicus, UniProt P15823+P23944+P43140)
T1 sequence (P15823 whole entry): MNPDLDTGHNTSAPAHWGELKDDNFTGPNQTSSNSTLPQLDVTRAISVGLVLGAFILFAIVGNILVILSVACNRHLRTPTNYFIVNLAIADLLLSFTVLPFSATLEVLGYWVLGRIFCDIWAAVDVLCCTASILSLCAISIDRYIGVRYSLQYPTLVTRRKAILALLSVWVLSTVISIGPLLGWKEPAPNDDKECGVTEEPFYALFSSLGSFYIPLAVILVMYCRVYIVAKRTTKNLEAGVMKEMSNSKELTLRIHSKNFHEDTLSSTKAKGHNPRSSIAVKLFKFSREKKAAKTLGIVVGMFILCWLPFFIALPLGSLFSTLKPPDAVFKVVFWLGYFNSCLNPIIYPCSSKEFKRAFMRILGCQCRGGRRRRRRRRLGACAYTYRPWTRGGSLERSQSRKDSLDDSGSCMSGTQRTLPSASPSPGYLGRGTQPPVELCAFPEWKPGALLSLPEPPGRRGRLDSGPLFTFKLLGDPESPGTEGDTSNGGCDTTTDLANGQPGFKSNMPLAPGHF
T1 sequence (P23944 whole entry): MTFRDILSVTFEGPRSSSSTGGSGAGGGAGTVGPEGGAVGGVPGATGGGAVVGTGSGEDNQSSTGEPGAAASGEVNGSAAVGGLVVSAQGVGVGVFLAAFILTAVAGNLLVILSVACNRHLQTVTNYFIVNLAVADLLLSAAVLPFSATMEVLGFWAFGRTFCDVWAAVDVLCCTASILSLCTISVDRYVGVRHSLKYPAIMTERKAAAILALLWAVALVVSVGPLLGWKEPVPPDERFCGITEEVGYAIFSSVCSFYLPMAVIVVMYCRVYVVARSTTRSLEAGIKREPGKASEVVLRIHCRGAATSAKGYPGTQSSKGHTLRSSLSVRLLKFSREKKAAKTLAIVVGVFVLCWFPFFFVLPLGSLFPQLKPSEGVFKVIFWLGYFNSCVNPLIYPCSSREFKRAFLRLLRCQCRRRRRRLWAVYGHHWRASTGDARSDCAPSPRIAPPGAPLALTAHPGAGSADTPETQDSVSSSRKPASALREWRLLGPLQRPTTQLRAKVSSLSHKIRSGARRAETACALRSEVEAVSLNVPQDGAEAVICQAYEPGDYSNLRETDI
T1 sequence (P43140 whole entry): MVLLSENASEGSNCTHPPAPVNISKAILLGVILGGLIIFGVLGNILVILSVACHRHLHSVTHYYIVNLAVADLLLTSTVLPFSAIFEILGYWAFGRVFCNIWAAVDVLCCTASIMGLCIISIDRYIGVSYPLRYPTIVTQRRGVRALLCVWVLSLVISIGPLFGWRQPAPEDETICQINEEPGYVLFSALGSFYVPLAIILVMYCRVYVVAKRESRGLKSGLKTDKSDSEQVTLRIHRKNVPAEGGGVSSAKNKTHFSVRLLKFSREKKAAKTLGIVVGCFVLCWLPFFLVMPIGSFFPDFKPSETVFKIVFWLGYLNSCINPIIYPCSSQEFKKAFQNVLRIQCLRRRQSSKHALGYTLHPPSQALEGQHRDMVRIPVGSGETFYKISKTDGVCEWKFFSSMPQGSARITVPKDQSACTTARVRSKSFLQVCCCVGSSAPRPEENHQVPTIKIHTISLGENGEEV
Test: Displacement of [3H]prazosin from alpha1 adrenergic receptor in rat cerebral cortex by liquid scintillation counting
Type: tissue-based
In short: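 Rat cerebral cortex was homogenized in ice-cold 50 mM Tris–HCl pH 7.6, centrifuged 20 000 × g for 20 min at 0–4 °C, and washed once more. Membranes were incubated with [3H]prazosin 0.2 nM and seven to eight compound concentrations (10^-11–10^-4 M), with phentolamine defining nonspecific binding. Bound ligand was filtered on glass fiber and counted by liquid scintillation. Runs were in duplicate, and Ki was calculated by Cheng–Prusoff.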

pKi | Structure (SMILES)
5.36 | COc1ccc(N2CCN(CC(O)CN3CCC(c4ccccc4)(c4ccccc4)C3=O)CC2)cc1.Cl.Cl (stereo unspecified)
6.8 | COc1ccccc1N1CCN(CC(O)CN2CCC(c3ccccc3)(c3ccccc3)C2=O)CC1.Cl.Cl (stereo unspecified)
6.74 | Cl.Cl.O=C1N(CC(O)CN2CCN(c3ccccc3)CC2)CCC1(c1ccccc1)c1ccccc1 (stereo unspecified)
7.28 | CCOc1ccccc1N1CCN(CC(O)CN2CCC(c3ccccc3)(c3ccccc3)C2=O)CC1.Cl.Cl (stereo unspecified)
5.89 | Cl.Cl.O=C1N(CC(O)CN2CCN(c3ccccc3C(F)(F)F)CC2)CCC1(c1ccccc1)c1ccccc1 (stereo unspecified)
6.69 | Cc1ccccc1N1CCN(CC(O)CN2CCC(c3ccccc3)(c3ccccc3)C2=O)CC1.Cl.Cl (stereo unspecified)
